A selection: hits, their analogues and other compounds. The true share with any hit is near 1.2%.
PfG6PD inh: PfG6PD enzyme inhibitors, primary screen, biochemical, fluorescence intensity, uHTS; glucose-6-phosphate dehydrogenase-6-phosphogluconolactonase (Plasmodium falciparum 3D7); PfGluPho enzyme, NADPH resazurin-diaphorase fluorescence; inhibition, % at 20 µM; 350,000 compounds, 0.78% hits; AID 504690, 2011;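 active = inhibition reaching at least a set limit at 20 µM in the primary screen, cut at about 59% in these data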
HKDC1 inh: HKDC1 hexokinase inhibitors, primary screen, biochemical, fluorescence, uHTS; Q2TB90; recombinant HKDC1, G6PDH/diaphorase resazurin coupled fluorescence; inhibition, % at 20 µM; 340,000 compounds, 0.16% hits; AID 493160, 2011;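 active = inhibition above about 35% when tested at 20 µM, limit read from the data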
Target sequence (Q2TB90 whole entry, looked up): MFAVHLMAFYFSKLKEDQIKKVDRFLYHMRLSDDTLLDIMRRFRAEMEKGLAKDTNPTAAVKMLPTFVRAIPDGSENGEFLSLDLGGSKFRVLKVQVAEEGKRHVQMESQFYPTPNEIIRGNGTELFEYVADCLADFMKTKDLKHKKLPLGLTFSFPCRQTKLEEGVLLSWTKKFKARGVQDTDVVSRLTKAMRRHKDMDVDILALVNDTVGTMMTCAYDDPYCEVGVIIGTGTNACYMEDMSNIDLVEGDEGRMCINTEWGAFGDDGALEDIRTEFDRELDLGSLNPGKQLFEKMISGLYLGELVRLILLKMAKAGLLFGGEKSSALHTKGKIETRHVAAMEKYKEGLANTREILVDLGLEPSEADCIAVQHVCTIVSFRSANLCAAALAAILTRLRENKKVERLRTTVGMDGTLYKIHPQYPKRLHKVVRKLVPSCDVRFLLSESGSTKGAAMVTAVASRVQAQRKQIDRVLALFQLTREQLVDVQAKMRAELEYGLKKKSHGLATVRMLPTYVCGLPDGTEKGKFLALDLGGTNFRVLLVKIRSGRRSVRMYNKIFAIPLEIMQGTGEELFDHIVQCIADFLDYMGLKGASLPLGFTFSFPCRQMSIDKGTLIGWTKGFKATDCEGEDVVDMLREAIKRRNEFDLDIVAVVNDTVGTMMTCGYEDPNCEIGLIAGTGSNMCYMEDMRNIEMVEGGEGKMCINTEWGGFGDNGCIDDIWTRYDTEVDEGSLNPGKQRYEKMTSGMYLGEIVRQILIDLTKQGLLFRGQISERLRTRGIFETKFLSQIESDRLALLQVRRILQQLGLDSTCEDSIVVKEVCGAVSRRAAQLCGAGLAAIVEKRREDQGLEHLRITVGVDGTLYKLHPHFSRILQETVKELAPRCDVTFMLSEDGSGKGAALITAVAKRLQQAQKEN
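System: Recombinant HKDC1 hexokinase | Amount: HKDC1 at 5 µg/mL | Reagent: Glucose with 1 mM ATP | Doses: Single 20 µM dose | Incubation: Reaction time 90 min, room temperature, protected from light | Signal: Coupled resazurin fluorescence, excitation 525 nm, emission 613 nm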
Diaphorase inh: diaphorase inhibitors and chemical oxidizers, primary screen, counter-screen for diaphorase-coupled primary assays, biochemical, uHTS, resorufin fluorescence | diaphorase resazurin-to-resorufin fluorescence, NADH, 16 min; bacterial (C. kluyveri) enzyme, not human | inhibition, % at 20 µM | 190,000 compounds, 0.69% hits;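 active = primary screen inhibition at 20 µM above a set limit, cut at about 50% in these data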
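controls = No-NADH positive control and DMSO neutral control | system = Clostridium kluyveri diaphorase enzyme | timing = reaction incubation of 16 min at room temperature | signal = resorufin fluorescence 544/590 nm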
G6PDH counter: L. mesenteroides G6PDH inhibitors, counter-screen for G6PDH-coupled screening assays, biochemical, Leuconostoc mesenteroides enzyme; Purified L. mesenteroides G6PDH, diaphorase/resazurin coupled fluorescence, 45 min; inhibition, % at 5 µM; 200,000 compounds, 0.12% hits; AID 1020, 2008; in the data active = inhibition above about 50%
PfGluPho conf: PfG6PD inhibitors, hit retest, confirmation, biochemical, fluorescence intensity, single concentration. shares compounds with PfG6PD inh. recombinant PfGluPho, NADPH-diaphorase-resazurin fluorescence. AID 504753, 2011. 2,400 compounds, 34% hits. inhibition, % at 20 µM;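 active = inhibition of at least 50% at 20 µM in any single replicate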
Diaphorase 10uM: diaphorase inhibitors and chemical oxidizers, confirmation, counter-screen for P. falciparum G6PD inhibitor project, biochemical, fluorescence intensity, 10 µM NADPH; shares compounds with PfG6PD inh; diaphorase-coupled resazurin reduction, NADPH 10 uM; inhibition, % at 20 µM; 820 compounds, 39% hits; AID 504862, 2011;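 active = average inhibition reaching 50% or more with the compound at 20 µM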;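 also: resorufin red fluorescence formed as diaphorase reduces resazurin using NADPH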
Diaph ctr 30uM: diaphorase inhibitors and chemical oxidizers, confirmation, counter-screen for P. falciparum G6PD inhibitor project, biochemical, fluorescence intensity, 30 µM NADPH; shares compounds with PfG6PD inh; Diaphorase/resazurin coupled assay, resorufin fluorescence; inhibition, % at 20 µM; 820 compounds, 29% hits;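 active = inhibition averaging 50% or more, tested at 20 µM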
Numbers stand for hits; – = inactive; · = not tested or not shown.

SMILES	PfG6PD inh	HKDC1 inh	Diaphorase inh	G6PDH counter	PfGluPho conf	others
Cc1cc(C)c2c(n1)sc1c(N3CCCCC3)ncnc12	70	–	·	·	–
CCCCNc1cc(NC(C)=O)cc2cc(OC)c(OC)cc12	72.1	–	–	–	–
Oc1cc(CNCc2ccccc2)c(O)cc1CNCc1ccccc1	70	–	·	·	49	Diaphorase 10uM=–;Diaph ctr 30uM=–
CCc1cc(=O)oc2cc(OCC=C(C)C)ccc12	–	–	–	–	·
CC(C)c1nnc(NC(=O)c2cc3ccccc3o2)s1	66.0	–	·	·	54.3	Diaphorase 10uM=–;Diaph ctr 30uM=–
CSC1=NS(=O)(=O)c2c(C)nn(C)c2S1	63	–	·	·	–
CSCCC(NS(=O)(=O)c1ccc(C)cc1)C(=O)Nc1ccc(C)cn1 (centres undefined)	–	–	·	·	·
Cc1ccc(-c2csc(NC(=O)c3ccccc3F)c2C(=O)O)cc1	73.0	–	·	·	51.4	Diaphorase 10uM=–;Diaph ctr 30uM=–
CC(C)CN1C=C2C(=O)C(C)(OC(=O)CCc3ccccc3)C(=O)C=C2C=C1c1ccc(C#N)cc1 (centres undefined)	–	–	·	·	·
O=C(COc1cccc(C(F)(F)F)c1)N1CCN(c2ccc(O)cc2)CC1	61	–	–	–	–
O=C(Nc1cccc(Cl)c1)Nc1sccc1-c1nc2ccccc2s1	97	–	·	·	–
COc1ccc(CNC(=O)CCCn2nc(C)c3c(C)n(-c4ccc(C)cc4)nc3c2=O)cc1	–	–	·	·	·
COc1ccccc1N(Cc1ccccc1)S(=O)(=O)c1cccc(C(=O)Nc2ccc(C)cn2)c1	–	–	·	·	·
COc1ccc(C(=O)Nc2nnc(S(=O)(=O)N(C)Cc3ccc(F)cc3)s2)cc1OC	–	–	·	·	·
O=C(Cc1cccs1)Nc1cccc([N+](=O)[O-])c1	–	–	–	–	·
CN(C)S(=O)(=O)c1ccc(C(=O)NC(=O)CSc2nncs2)cc1	–	–	·	·	·
COc1ccccc1-c1ccc(Nc2ccc(C(=O)N3CCOCC3)cc2)nn1	–	–	–	–	·
O=C(CN1CCCCCC1)Nc1ccccc1C(=O)Nc1ccccc1	–	–	·	·	·
O=C1C(=Cc2ccccc2O)SC(=S)N1CCCN1CCOCC1	71	·	·	·	–
O=C(COC(=O)COc1ccc(Br)cc1)NCc1ccccc1	–	–	·	·	·
CCOC(=O)C1Nc2ccc(C(=O)O)cc2C2C=CCC12 (centres undefined)	62	–	·	·	–
Nc1c(C(=O)CSc2nc3ccccc3o2)c(=O)[nH]c(=O)n1C1CC1	–	–	·	·	·
COc1cccc2c3cccc(OC)c3c3[nH]cnc3c12	67.8	–	·	·	–
O=C(Nc1ccc(N2CCN(C(=O)c3ccccc3)CC2)c(Cl)c1)c1ccco1	–	–	–	–	·
COc1cc(C(=O)Nc2nc(C)c(Cc3ccc4c(c3)OCO4)s2)cc(OC)c1OC	62.3	–	–	–	–
SMILES	PfG6PD inh	HKDC1 inh	Diaphorase inh	G6PDH counter	PfGluPho conf	others
CCOC(=O)C1CCN(C(=O)c2ccc(C)o2)CC1	–	–	·	·	·
CCCCCCNC(=O)O[C@H]1Cn2c(=O)n(CCCCCC)c(=O)n2[C@@H]2CN(S(=O)(=O)c3ccc(C)cc3)C[C@]12O	71	·	·	·	–
CN(C(=O)c1cnc(N2CCN(c3ncccn3)CC2)c2ccccc12)c1ccc(Cl)cc1	97.6	–	–	–	–
Cc1ccc(NC(=O)CCN2C(=O)NC3(CCCC3)C2=O)cc1S(=O)(=O)N1CCOCC1	–	–	·	·	·
CC(C)=CCOc1c2ccoc2c(OCC=C(C)C)c2oc(=O)ccc12	128	–	·	·	71	Diaphorase 10uM=63;Diaph ctr 30uM=59
COc1ccc(NC(=O)C2C(=O)N(C)C3(C)CC2c2ccccc2O3)cc1 (centres undefined)	–	–	–	–	·
CCCCOn1c(C)c(C(=O)OCC)c2c3nonc3ccc21	–	–	·	·	·
Cc1ccc(S(=O)(=O)N(C)CC(=O)N(C)Cc2cccs2)cc1	–	·	·	·	·
CCOc1ccc(-c2nnc3ccc(SCC(=O)N4CCCCC4)nn23)cc1	–	–	–	–	·
CCN(C(=O)CN1C(=O)NC2(CCc3ccccc32)C1=O)C1CCCCC1 (centres undefined)	–	–	·	·	·
O=c1c2ccccc2sc2ccc(C#CC3(O)CCCCC3)cc12	–	–	·	·	·
Nc1c(C(=O)N2CCOCC2)sc(=S)n1-c1ccccc1	59.0	–	–	–	–
Cc1ccc(Nc2c([N+](=O)[O-])ccc3nonc23)c(C)c1	–	–	·	·	·
COc1cccc2sc3ccc(C#CC4(O)CCCCC4)cc3c(=O)c12	68.1	–	·	·	–
CC(=O)Cc1cc(O)c2ccccc2c1OC(=O)c1ccccc1	66	–	–	–	–
COc1cc(SC)ccc1C(=O)Nc1ccc(C)cc1	61.4	–	–	–	–
Cc1ccc(-n2nnnc2-c2cccs2)cc1[N+](=O)[O-]	–	–	·	·	·
Oc1ccc(-c2cn3c(n2)SCC3)cc1O	63.2	–	51.6	–	89.4	Diaphorase 10uM=–;Diaph ctr 30uM=–
CCOC(=O)Cc1csc(-n2sc3ccccc3c2=O)n1	124.0	–	–	–	81.1	Diaphorase 10uM=–;Diaph ctr 30uM=–
CCOC(=O)c1c(C)n(C)c2cc([N+](=O)[O-])c(O)c([N+](=O)[O-])c12	–	–	·	·	·
Cc1cccc(NC(=O)c2cc3ccccc3o2)c1	65.0	–	–	–	–
Cn1c(=O)[nH]c(=O)c2c1nc([N+](=O)[O-])n2Cc1ccccc1	85.7	–	·	·	88.2	Diaphorase 10uM=–;Diaph ctr 30uM=50.8
CN(C)Cc1ccccc1CNC(=O)c1cccc(S(=O)(=O)Nc2ccc3c(c2)OCO3)c1	–	·	·	·	·
N#Cc1c(/N=C/C=C/c2ccccc2)sc2c1CCCC2	60	–	–	–	–
O=C(NCCCCl)C1CC(=O)N(CCc2ccc(F)cc2)C1 (centres undefined)	–	–	·	·	·
CCCCc1ccc(NC(=O)Cn2c(=O)c(N3CCCCC3)c(N)n(C)c2=O)cc1	–	–	·	·	·
Cc1nc2cc(NC(=O)c3ccco3)ccc2n1C	–	–	·	·	·
c1ccc(OCc2nnc3n2N=C(c2ccccc2)CS3)cc1	100.4	–	–	–	57.8	Diaphorase 10uM=–;Diaph ctr 30uM=–
